Source: PubChem
STEP block: blocks human striatal-enriched tyrosine phosphatase | P54829 | recombinant STEP, OMFP fluorogenic substrate, fluorescence | inhibition, % at 20 µM | 360,000 compounds, 0.25% hits | AID 588621;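 active means inhibition at 20 µM, scaled per plate between control wells, above about 37%, limit read from the data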;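 further: 0% = DMSO with enzyme and substrate and 100% = substrate only without enzyme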
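System: STEP (striatal-enriched tyrosine phosphatase) enzyme, cell-free; medium: Bis-Tris pH 6.0 buffer with DTT, detergent; dosing: 20 µM, 1% DMSO; times: reaction 20 min, ambient temperature; detection: fluorescence, 480/540 nm; read-out basis: normalized % inhibition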
LMPTP inh: blocks human LMPTP phosphatase; inhibition, % at 20 µM; P24666; 360,000 compounds, 0.22% hits; recombinant LMPTP-A, OMFP fluorogenic substrate, fluorescence intensity;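 active means compounds that cut the enzyme signal by at least half of the control window in the single-dose screen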;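 further: plate controls were DMSO wells with enzyme plus substrate for no effect and substrate without enzyme for full effect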
Target sequence (P24666 whole entry, looked up): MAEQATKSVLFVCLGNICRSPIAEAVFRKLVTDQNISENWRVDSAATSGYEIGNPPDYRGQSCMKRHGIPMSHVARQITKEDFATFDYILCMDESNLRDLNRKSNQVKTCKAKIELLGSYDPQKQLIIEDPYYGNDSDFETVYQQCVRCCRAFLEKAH
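Test system: LMPTP-A phosphatase enzyme. Amount: LMPTP-A at 0.625 nM final in the reaction. Reagent: OMFP substrate, 400 µM final. Times: 50 min at room temperature. Signal: endpoint fluorescence intensity from OMFP dephosphorylation. Read-out basis: % inhibition. Benchmarks: no-enzyme and uninhibited controls.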
DNMT1 inh: DNMT1 (human) enzyme inhibition; P26358; inhibition (reported as % activation of signal), % at 10 µM; DNMT1 molecular beacon, Hinp1I cleavage, fluorescence; 360,000 compounds, 0.83% hits; in the data active means inhibition above about 50%
Scp1 inh: blocks human Scp-1 phosphatase activity. AID 493091. 340,000 compounds, 0.88% hits. Q9GZU7. inhibition, % at 20 µM. Recombinant Scp1, phosphopeptide, malachite green phosphate absorbance;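 active means inhibition above about 50% at 20 µM, limit read from the data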;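 further: plate controls were DMSO wells with enzyme for no effect and wells lacking enzyme for full effect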
Target sequence (Q9GZU7 76-261 limits assumed): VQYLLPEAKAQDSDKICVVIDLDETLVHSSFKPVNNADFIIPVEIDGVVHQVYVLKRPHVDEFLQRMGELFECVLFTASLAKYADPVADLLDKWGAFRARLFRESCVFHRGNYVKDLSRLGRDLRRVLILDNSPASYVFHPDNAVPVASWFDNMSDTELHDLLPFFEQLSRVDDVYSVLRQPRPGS
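assay system = SCP-1 phosphatase catalytic domain, residues 76-261 | buffer or medium = 50 mM Tris acetate pH 5.5, 0.005% Tween-20, 10 mM MgCl2 | incubation = enzyme reaction 45 min at room temperature, colour 5 min, stabilisation 30 min | signal = Phosphate-binding colour reagent, absorbance read at 630 nm | measure = % inhibition at 20 µM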
SUMO1-SIM PPI: alters human SUMO1 binding to SIM partners; AID 602429; P63165; SUMO1 binding to a labelled peptide, TR-FRET, 1 h; 360,000 compounds, 0.33% hits; inhibition, % at 20 µM; in the data active means inhibition above about 37%
Target sequence (P63165 whole entry, looked up): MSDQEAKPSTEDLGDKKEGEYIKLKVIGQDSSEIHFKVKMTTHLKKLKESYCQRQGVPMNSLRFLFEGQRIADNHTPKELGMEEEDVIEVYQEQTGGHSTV
HKDC1 inhibitor: blocks human hexokinase HKDC1 activity | 340,000 compounds, 0.16% hits | inhibition, % at 20 µM | AID 493160 | recombinant HKDC1, G6PDH/diaphorase resazurin coupled fluorescence | Q2TB90;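 active means inhibition above about 35% when tested at 20 µM, limit read from the data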;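 further: plate controls were DMSO wells with enzyme for no effect and DMSO wells lacking enzyme for full effect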
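Test system: HK5 enzyme. Quantity: 5 µg/mL HK5 final. Reagent: glucose and ATP substrates. Schedule: 90 min reaction incubation at room temperature, dark. Technique: resazurin-to-resorufin fluorescence via G6PDH and diaphorase coupling, 525/613 nm. Control set: DMSO wells with and without enzyme mix.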
DNMT1 confirm: DNMT1 inhibition confirmation, single concentration; shares compounds with DNMT1 inh; DNMT1 molecular beacon HinP1I cleavage, fluorescence; inhibition, % at 10 µM; 2,300 compounds, 8% hits;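 active means average inhibition of at least 30% in the single-concentration confirmation test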
Beacon interf: shows spectral interference in the DNMT1 beacon assay; 2,300 compounds, 1% hits; activation (fluorescence interference), % at 10 µM; shares compounds with DNMT1 inh; AID 602387; DNMT1 molecular beacon spectral interference counterscreen, fluorescence 485/520;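 active means activation of at least 30% at 10 µM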;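 further: DNMT1 catalytic domain with a HinP1I cleavage step and a FAM/dabcyl DNA beacon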
The depositor's hits bear a star; . = no result given. Shown are actives, neighbours in structure and some others; about 1.8% of the full set was active somewhere.

SMILES	STEP block	LMPTP inh	DNMT1 inh	Scp1 inh	SUMO1-SIM PPI	HKDC1 inhibitor	DNMT1 confirm	Beacon interf
O=C1NC(c2cccs2)Nc2ccccc21 (centres undefined)	-4	0	64*	-12	-5	-6	2	0
O=[N+]([O-])c1cnccc1-n1nnc2ccccc21	.	-3	.	.	-36	.	.	.
Cc1ccc2cc(C#N)c(SCC(=O)NNC(=O)Cc3ccccc3)nc2c1	-1	0	45	0	-5	5	-1	-5
O=S(=O)(Nc1ccc(-n2cnnn2)cc1)c1cccc(Cl)c1	-2	0	0	-9	2	-2	.	.
CC(C)(C)OC(=O)NCCCCCNC(=O)c1[nH]cnc1C(=O)NC1CCN(C(=O)OC(C)(C)C)CC1	-1	3	76*	0	-3	5	8	7
O=C(NCCNC(=O)c1ccc(F)cc1)c1ccc(F)cc1	0	-1	3	-6	7	-3	.	.
Oc1ccc(-c2cn3ccccc3n2)cc1	1	-1	153*	0	-2	8	5	2
CC(=O)N=c1c(C#N)cc2c(=O)n3ccccc3nc2n1CCCOC(C)C	-2	1	8	-4	-21	13	.	.
C[C@@H]1CN([C@H](C)CO)C(=O)CCCn2cc(nn2)CO[C@H]1CN(C)S(=O)(=O)c1ccc(C#N)cc1	-1	-2	4	.	0	.	.	.
Cc1nc2c(=O)[nH]c(=S)[nH]c2[nH]c1=O	2	0	79*	96*	55*	5	2	-2
O=C(CN1C(=O)C2C3C=CC(C3)C2C1=O)Nc1ccc(C(=O)O)cc1 (centres undefined)	1	0	1	-8	0	-3	.	.
CSc1nc(NCCOCCO)c2sc3nc(-c4ccco4)c4c(c3c2n1)CCC4	2	2	87*	0	23	2	20	19
COc1ccccc1OCCSc1nc2ccccc2n1CC(=O)O	0	-3	80*	.	35	.	5	4
CC(=O)OC[C@@H]1CN(Cc2ccccc2)C[C@H](n2cnc3c(NC4CC4)ncnc32)O1	0	1	3	.	2	.	.	.
CC[C@]12c3[nH]c4cc(CCC(=O)N(C)C)ccc4c3CCN1C(=O)[C@@H](CC(=O)NCc1cccc(C(F)(F)F)c1)C[C@@H]2C(=O)N1CCN(C(=O)c2ccco2)CC1	3	-2	53*	4	4	9	3	3
COc1ccc(-c2coc3c(C)c4oc(=O)c(CCC(=O)O)c(C)c4cc23)cc1	4	11	-1	-12	24	16	.	.
COc1ccc(-c2ccc3sc4ccccc4c(=O)c3c2)cn1	7	33	56*	6	19	11	0	-5
COc1ccc(Cc2nnc(NN)[nH]c2=O)cc1OC	2	1	1	-9	1	-10	.	.
Cc1nn(Cc2ccc(Cl)c(Cl)c2)c(C)c1NC(=O)c1cc(-c2ccc3c(c2)OCO3)on1	1	4	76*	3	0	3	3	-2
O=C(COC(=O)c1cccc2ccccc12)Nc1ncc(C(F)(F)F)cc1Cl	0	1	1	-4	12	-3	.	.
O=C(Nc1ccc(Cl)cn1)c1cc2c(s1)-c1ccccc1OC2	-2	0	56*	-7	-6	-7	0	0
O=C(Cc1cccs1)Nc1ccc(S(=O)(=O)Nc2ncccn2)cc1	-3	6	68*	25	10	9	13	0
CCCCCn1c(=NC(C)=O)c(C#N)cc2c(=O)n3ccccc3nc21	0	18	78*	2	-12	12	2	2
CCc1ccc(N2CC(C(=O)OCC(=O)N(CC)c3c(N)n(Cc4ccccc4)c(=O)[nH]c3=O)CC2=O)cc1 (centres undefined)	-3	-1	2	-10	6	-2	.	.
CC(NC(=O)OCc1ccccc1)c1ccccc1 (centres undefined)	0	0	-1	-11	-4	-4	.	.
SMILES	STEP block	LMPTP inh	DNMT1 inh	Scp1 inh	SUMO1-SIM PPI	HKDC1 inhibitor	DNMT1 confirm	Beacon interf
Cc1ccc(-c2nc3cccnc3o2)cc1NC(=O)COc1ccc(Cl)cc1C	5	2	73*	3	19	5	2	-7
Nc1ccc2nc(CCCCc3nc4ccccc4[nH]3)[nH]c2c1	0	10	-7	-4	3	12	.	.
Cc1ccc(-c2nnn3c2nc(NCCc2ccc(S(N)(=O)=O)cc2)c2ccccc23)cc1	2	21	89*	-2	-4	21	7	-2
COc1ccc(S(=O)(=O)N2CCN(CC(=O)NC3CCCC3)CC2)cc1	-4	-2	1	-2	0	-7	.	.
O=C(Nc1nc(-c2ccco2)c(-c2ccco2)s1)c1c(F)cccc1Cl	1	5	70*	-9	5	6	6	22
COc1ccc(NC(=O)c2noc3c2CCC3)cc1	7	7	108*	83*	12	5	5	0
COc1ccc(NC(=O)c2cc3c(=O)n(C)c4ccccc4c3s2)cc1OC	-4	1	75*	-3	4	-3	2	-2
CCn1cc(Br)c(C(=O)Nc2sc3c(c2C(N)=O)CCCC3)n1	2	9	68*	-7	4	-4	2	-3
Cc1c(C)c2c(OCC(=O)Nc3cccnc3)cc3c(c2oc1=O)CCC(C)(C)O3	5	1	55*	-1	14	13	1	2
O=C(Nc1ccc(N2CCCC2)cc1)c1cc2ccccc2o1	1	26	65*	0	-27	-6	4	-2
COc1cc(OC)nc(C(NC(=O)C2CCN(Cc3c[nH]c4ccccc34)CC2)c2ccc(Cl)cc2)n1 (centres undefined)	2	0	-6	.	-9	.	.	.
O=C(Nc1nc(-c2ccccc2)cs1)C1CCCN(S(=O)(=O)c2cccc([N+](=O)[O-])c2)C1 (centres undefined)	1	1	-2	-5	-9	8	.	.
Cc1cc(C)cc(Nc2cc(=O)n(C3CCCCC3)c(=O)[nH]2)c1	1	-1	-10	-6	-2	5	.	.
NC1=NC[C@@H](Cc2ccc(O)cc2)N1CCC12CC3CC(CC(C3)C1)C2	0	0	58*	4	2	-4	0	-1
